Laboratory results from ChEMBL document CHEMBL1157660, “Synthesis and biological evaluation of 2',5'-dimethoxychalcone derivatives as microtubule-targeted anticancer agents” (Bioorg Med Chem, 2010).
The source made the active and inactive calls. The rule behind the calls is not given here.

Tests used:
[1] = Cytotoxicity against human NTUB1 cells after 72 hrs by MTT assay; format: functional, cell-based; conditions: NTUB1, 72 h
How it was run: (§1)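 MTT assay: 1800 cells/well plated, overnight at 37 °C, then graded concentrations for 72 h at 37 °C. MTT added for 3 h, plates centrifuged, formazan dissolved in DMSO, absorbance read at 540 nm. Viability as percent of control; IC50 by median-effect analysis, mean ± SD. Cells grown in RPMI 1640 with 10% FBS.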

[2] = tested on: PC-3; test: Cytotoxicity against human PC3 cells after 72 hrs by MTT assay; format: functional, cell-based; conditions: PC-3, 72 h; how it was run: as §1
[3] = Cell cycle arrest in human NTUB1 cells assessed as accumulation at G2/M phase at 1 uM after 24 hrs by propidium iodide staining-based FACS analysis; format: functional
How it was run: (§2)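 Cells (6×10^5 plated) treated 24 h; 20 µM cisplatin as reference, medium-only control. Harvested by trypsinization, PBS-washed, fixed overnight in ice-cold methanol at −20 °C. Stained 30 min at room temperature in PBS with 50 µg/mL propidium iodide plus 50 µg/mL RNase A. DNA content by FACScan flow cytometry; sub-G1 taken as apoptosis. Representative of three independent experiments.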

[4] = Cell cycle arrest in human NTUB1 cells assessed as accumulation at S phase at 1 uM after 24 hrs by propidium iodide staining-based FACS analysis; format: functional; how it was run: as §2
[5] = Cell cycle arrest in human NTUB1 cells assessed as accumulation at G1 phase at 1 uM after 24 hrs by propidium iodide staining-based FACS analysis; format: functional; how it was run: as §2
[6] = Cell cycle arrest in human NTUB1 cells assessed as accumulation at sub-G1 phase at 1 uM after 24 hrs by propidium iodide staining-based FACS analysis; format: functional; how it was run: as §2
[7] = Cell cycle arrest in human NTUB1 cells assessed as accumulation at G2/M phase at 3 uM after 24 hrs by propidium iodide staining-based FACS analysis; format: functional; how it was run: as §2
[8] = Cell cycle arrest in human NTUB1 cells assessed as accumulation at S phase at 3 uM after 24 hrs by propidium iodide staining-based FACS analysis; format: functional; how it was run: as §2
[9] = Cell cycle arrest in human NTUB1 cells assessed as accumulation at G1 phase at 3 uM after 24 hrs by propidium iodide staining-based FACS analysis; format: functional; how it was run: as §2
[10] = Cell cycle arrest in human NTUB1 cells assessed as accumulation at sub-G1 phase at 3 uM after 24 hrs by propidium iodide staining-based FACS analysis; format: functional; how it was run: as §2
[11] = tested on: PC-3; test: Cell cycle arrest in human PC3 cells assessed as accumulation at G2/M phase at 1 uM after 24 hrs by propidium iodide staining-based FACS analysis; format: functional; how it was run: as §2
[12] = tested on: PC-3; test: Cell cycle arrest in human PC3 cells assessed as accumulation at S phase at 1 uM after 24 hrs by propidium iodide staining-based FACS analysis; format: functional; how it was run: as §2
[13] = tested on: PC-3; test: Cell cycle arrest in human PC3 cells assessed as accumulation at G1 phase at 1 uM after 24 hrs by propidium iodide staining-based FACS analysis; format: functional; how it was run: as §2
[14] = tested on: PC-3; test: Cell cycle arrest in human PC3 cells assessed as accumulation at sub-G1 phase at 1 uM after 24 hrs by propidium iodide staining-based FACS analysis; format: functional; how it was run: as §2
[15] = tested on: PC-3; test: Cell cycle arrest in human PC3 cells assessed as accumulation at G2/M phase at 3 uM after 24 hrs by propidium iodide staining-based FACS analysis; format: functional; how it was run: as §2
[16] = tested on: PC-3; test: Cell cycle arrest in human PC3 cells assessed as accumulation at S phase at 3 uM after 24 hrs by propidium iodide staining-based FACS analysis; format: functional; how it was run: as §2
[17] = tested on: PC-3; test: Cell cycle arrest in human PC3 cells assessed as accumulation at G1 phase at 3 uM after 24 hrs by propidium iodide staining-based FACS analysis; format: functional; how it was run: as §2
[18] = tested on: PC-3; test: Cell cycle arrest in human PC3 cells assessed as accumulation at sub-G1 phase at 3 uM after 24 hrs by propidium iodide staining-based FACS analysis; format: functional; how it was run: as §2
[19] = tested on: NTUB1; test: Inhibition of alpha-tubulin assembly in human NTUB1 cells at 0.3 to 1 uM after 24 hrs by DAPI staining-based microscopic analysis; format: cell-based
How it was run: (§3)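 NTUB1 cells seeded on serum-coated coverslips (10⁵ cells/well), incubated overnight, then treated 24 h. Fixed in 2% formaldehyde/PBS 20 min and permeabilized in cold methanol 3 min. Stained overnight with anti-α-tubulin primary, then rhodamine goat anti-rabbit secondary with 1 µg/mL DAPI for 1 h at room temperature. Mounted in 80% glycerol/PBS and examined by fluorescence microscopy; untreated medium control.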

[20] = tested on: NTUB1; test: Stabilization GDP-bound alpha-tubulin in human NTUB1 cells assessed as microtubule disassembly at 50 to 100 uM after 6 hrs by Western blot analysis; format: cell-based
How it was run: (§4)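 NTUB1 cells (1×10^6 per dish) treated 6 h; 500 nM paclitaxel reference. Lysed in Tris-HCl pH 6.8 buffer with MgCl2, EGTA, 0.5% NP-40 and protease/phosphatase inhibitors. Centrifuged 15,000g, 10 min, 4 °C to separate soluble (supernatant) from polymerized (pellet) tubulin. Fractions run on 10% SDS-PAGE and immunoblotted for α-tubulin, β-actin as control, chemiluminescent detection.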

[21] = tested on: NTUB1; test: Stabilization GDP-bound alpha-tubulin in human NTUB1 cells assessed as microtubule disassembly at 10 uM after 6 hrs by Western blot analysis; format: cell-based; how it was run: as §4
[22] = tested on: NTUB1; test: Stabilization GDP-bound alpha-tubulin in human NTUB1 cells assessed as microtubule disassembly at 500 nM after 6 hrs by Western blot analysis; format: cell-based; how it was run: as §4
[23] = tested on: NTUB1; test: Inhibition of alpha-tubulin assembly in human NTUB1 cells at 10 to 100 uM after 6 hrs by Western blot analysis; format: cell-based; how it was run: as §4
[24] = tested on: NTUB1; test: Antimitotic activity in human NTUB1 cells assessed as accumulation of mitotic arrest cells at 0.3 to 1 uM after 24 hrs by DAPI staining-based microscopic analysis; format: functional, cell-based; how it was run: as §3
[25] = tested on: NTUB1; test: Antimitotic activity in human NTUB1 cells assessed as appearance of rounded and dead cells at 0.3 to 3 uM after 24 hrs; format: functional, cell-based
How it was run: (§5)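 NTUB1 cells at 7×10^5 cells per 10 cm dish, treated 24 h; medium-only control. Cell rounding and death scored by light-microscopic morphology.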

[26] = tested on: NTUB1; test: Inhibition of alpha-tubulin assembly in human NTUB1 cells at 10 nM after 24 hrs by DAPI staining-based microscopic analysis; format: cell-based; how it was run: as §3
[27] = tested on: NTUB1; test: Antimitotic activity in human NTUB1 cells assessed as accumulation of mitotic arrest cells at 10 nM after 24 hrs by DAPI staining-based microscopic analysis; format: functional, cell-based; how it was run: as §3
[28] = tested on: NTUB1; test: Antimitotic activity in human NTUB1 cells assessed as appearance of rounded and dead cells at 10 nM after 24 hrs; format: functional, cell-based; how it was run: as §5

For `CCOC(=O)c1ccc(/C=C/C(=O)c2cc(OC)ccc2OC)cc1`, the IC50 [1] was 4.49 µM and the IC50 [2] was 5.7 µM.

`COc1ccc(OC)c(C(/C=C/c2ccc(C(=O)NC3CC3)cc2)=N/C2CC2)c1` gave an IC50 [1] of 3.57 µM and an IC50 [2] of 4.26 µM.

Compound `COc1ccc(OC)c(C(=O)/C=C/c2ccc(C(=O)OCc3ccccc3)cc2)c1` has an IC50 [1] of 13.3 µM and an IC50 [2] of 17.9 µM.

For `COc1ccc(OC)c(C(=O)/C=C/c2ccc(C(=O)OC(C)C)cc2)c1`, the IC50 [1] was 4.42 µM and the IC50 [2] was 6.74 µM.

`CCN(CC)C(=O)c1ccc(/C=C/C(=O)c2cc(OC)ccc2OC)cc1` gave an IC50 [1] of 2.69 µM and an IC50 [2] of 3.79 µM.

`CCCNC(=O)c1ccc(/C=C/C(=O)c2cc(OC)ccc2OC)cc1` gave an IC50 [1] of 2.26 µM and an IC50 [2] of 1.5 µM.

`COc1ccc(OC)c(C(=O)/C=C/c2ccc(C(=O)N3CCCC3)cc2)c1` gave an IC50 [1] of 1.26 µM, an IC50 [2] of 0.53 µM and an Activity [3] of 20.4%. For the same compound, the Activity [4] was 28.8%, the Activity [5] was 46.6% and the Activity [6] was 2.16%. It also gave an Activity [7] of 18.3%, an Activity [8] of 11.3% and an Activity [9] of 7.03%. The Activity [10] was 61%, the Activity [11] was 14.02% and the Activity [12] was 25.28%. The Activity [13] was 45.81%, the Activity [14] was 7.8% and the Activity [15] was 27.69%. It also gave an Activity [16] of 21.83%, an Activity [17] of 18.44% and an Activity [18] of 24.45%. The inhibition [19] was “Active”, the Activity [20] was “Dose-dependent effect” and the Activity [21] was “inactive”. For the same compound, the Activity [22] was “Active”, the inhibition [23] was “inactive” and the Activity [24] was “Active”. The Activity [25] was “Active”.

With `COc1ccc(OC)c(C(=O)/C=C/c2ccc(C(=O)O)s2)c1` the IC50 [1] was > 50 µM.

Compound `COc1ccc(OC)c(C(=O)/C=C/c2ccc(C(=O)NC3CCCCC3)cc2)c1` has an IC50 [1] of 2.25 µM and an IC50 [2] of 6.3 µM.

In the case of `COc1ccc(OC)c(C(=O)/C=C/c2ccc(C(=O)O)cc2)c1`, the IC50 [1] is reported as 5.7 µM and the IC50 [2] is reported as 7.24 µM.

`CCCOC(=O)c1ccc(/C=C/C(=O)c2cc(OC)ccc2OC)cc1` showed an IC50 [1] of 6.01 µM and an IC50 [2] of 26.9 µM.

With `COc1ccc(OC)c(C(=O)/C=C/c2ccc(C(=O)N(C)CCO)cc2)c1` the IC50 [1] was 4.42 µM and the IC50 [2] was 5.75 µM.

`COc1ccc(OC)c(C(=O)/C=C/c2ccc(C(=O)NC(C)C)cc2)c1` gave an IC50 [1] of 1.97 µM, an IC50 [2] of 1.58 µM and an Activity [3] of 22.6%. The Activity [4] was 27.2%, the Activity [5] was 44.9% and the Activity [6] was 1.84%. The Activity [7] was 24.2%, the Activity [8] was 21.2% and the Activity [9] was 22.3%. It also gave an Activity [10] of 30.3%, an Activity [11] of 19.22% and an Activity [12] of 25.83%. For the same compound, the Activity [13] was 38.85%, the Activity [14] was 9.25% and the Activity [15] was 25.43%. For the same compound, the Activity [16] was 16.09%, the Activity [17] was 36.73% and the Activity [18] was 14.26%.

Compound `CNC(=O)c1ccc(/C=C/C(=O)c2cc(OC)ccc2OC)cc1` has an IC50 [1] of 2.2 µM and an IC50 [2] of 2.13 µM.

In the case of `COc1ccc(OC)c(C(=O)/C=C/c2ccc(C(=O)OCC=C(C)C)cc2)c1`, the IC50 [1] is reported as 13.4 µM and the IC50 [2] is reported as > 50 µM.

With `COC(=O)c1ccc(/C=C/C(=O)c2cc(OC)ccc2OC)cc1` the IC50 [1] was 3.51 µM and the IC50 [2] was 4.85 µM.

In the case of `CCNC(=O)c1ccc(/C=C/C(=O)c2cc(OC)ccc2OC)cc1`, the IC50 [1] is reported as 3.76 µM and the IC50 [2] is reported as 4.18 µM.

Compound `COc1ccc(OC)c(C(=O)/C=C/c2ccc(C(=O)N(C)C)cc2)c1` has an IC50 [1] of 3.89 µM and an IC50 [2] of 4.58 µM.

In the case of `CC(=O)O[C@H]1C(=O)[C@@]2(C)[C@H]([C@H](OC(=O)c3ccccc3)[C@]3(O)C[C@H](OC(=O)[C@H](O)[C@@H](NC(=O)c4ccccc4)c4ccccc4)C(C)=C1C3(C)C)[C@]1(OC(C)=O)CO[C@@H]1C[C@@H]2O`, the inhibition [26] is reported as “inactive”, the Activity [27] is reported as “Active” and the Activity [28] is reported as “Active”.
